Our source for the cytotoxicity values is ChEMBL document CHEMBL4513216, “Probing the Open Global Health Chemical Diversity Library for Multistage-Active Starting Points for Next-Generation Antimalarials” (ACS Infect Dis, 2020).

The series can be described thus: Toxicity liver stage against HepG2, at 10uM. Further details: test concentration 10 uM, cell line HepG2-A16-CD81EGFP. The following applies: human, HepG2-A16-CD81EGFP cells; read-out: INHIBITION
The series is classed as cell-based. The gist of the method: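 Uninfected HepG2-A16-CD81EGFP cells, 3 × 10^3 per well, 1536-well, plated on prespotted compound at 10 μM final, parasite-free screening media added to match infected plates; puromycin 10 μM positive, DMSO 0.5% negative; run in parallel with 48 h PbLuc assay at 37 °C, 5% CO2; viability by CellTiter-Glo luminescence, normalized to controls.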
Take `CS(=O)(=O)c1cccc(C(=O)NCc2nc3cc(F)ccc3[nH]2)c1`: the cytotoxicity at 10 µM was found to be 12.2%.

Turning to `CCc1noc(C(C)N2CCC(C(=O)Nc3cnn(CC)c3)CC2)n1` (configuration not stated), the cytotoxicity at 10 µM stood at 2.21%.

`CCOC(C)c1nc(CN2CCC(NC(C)C)CC2)cs1` (configuration not stated): the cytotoxicity at 10 µM is 1.1%.

For `O=S1(=O)NCC2(CCCN(Cc3ccccn3)C2)Oc2ncccc21` (configuration not stated), the cytotoxicity at 10 µM came out at 2.22%.

For `COc1cc2c(cc1C1CC(=O)NCc3nc(N(C)C)sc31)CCC2` (configuration not stated), the cytotoxicity at 10 µM was determined as 1.16%.

On to `O=C(NC1CC1)c1cc(Sc2ncccn2)ccn1`, for which the cytotoxicity at 10 µM was determined as 0.493%.

As to `Cc1csc(CCNC(=O)c2cc3c(nc2O)CCC(C)C3)n1` (configuration not stated), the cytotoxicity at 10 µM was -3.91%.

In the case of `CN(C)c1cc2c(nn1)CCN(C(=O)C1CCCc3ccccc31)C2` (configuration not stated), the cytotoxicity at 10 µM is -8.57%.

Take `CN(C)Cc1ccc(CNC(=O)NCC2(C)CCCS2)cc1` (configuration not stated): the cytotoxicity at 10 µM is -12.9%.

Regarding `CC(=O)Nc1ccc(S(=O)(=O)NC(=O)CCC2CCCO2)cc1` (configuration not stated), the cytotoxicity at 10 µM is -5.11%.

As for `O=C(c1ccnnc1)N1CCO[C@H]2[C@@H](OCc3cccnc3)CC[C@@H]21`, the cytotoxicity at 10 µM is 2.93%.

Consider `COCCC(=O)N1CCC(NC(=O)c2cscc2C)CC1`, for which the cytotoxicity at 10 µM is -14.2%.

`Cc1ccc(C)c(S(=O)(=O)NCCOc2ccc3nnc(C)n3n2)c1`: the cytotoxicity at 10 µM was -11.3%.

On to `Cc1cccc(COc2ccc(C(C)N)cc2)c1` (configuration not stated), for which the cytotoxicity at 10 µM was -1.79%.

As for `Cc1cc(C)c(CNC(=O)N2CCNC(=O)C2)c(=O)[nH]1`, the cytotoxicity at 10 µM is -0.535%.

In the case of `CCc1cnc(CN(C)C2CCN(CCS(C)(=O)=O)C2)o1` (configuration not stated), the cytotoxicity at 10 µM is -3.94%.

In the case of `CCc1n[nH]c(C2CN(Cc3nnc(C4CCC4)o3)CCO2)n1` (configuration not stated), the cytotoxicity at 10 µM was -6.28%.

On to `Cc1ccccc1-n1cnnc1SCC(=O)NCC1CCCO1` (configuration not stated), for which the cytotoxicity at 10 µM was -1.15%.

For `Cc1cccnc1CCNC(=O)CC1C(=O)NCCN1CCC(C)C` (configuration not stated), the cytotoxicity at 10 µM turned out to be 9.01%.

In the case of `Cc1cc(N2CCCCC2Cn2nc(C)cc2C)n2ncnc2n1` (configuration not stated), the cytotoxicity at 10 µM is -1.38%.

On to `COc1cc2[nH]c(C(=O)O)cc2c(OC)c1C`, for which the cytotoxicity at 10 µM was -1.51%.

On to `Cc1cc(C(F)(F)F)nn1CCCNC(=O)C1CCC1`, for which the cytotoxicity at 10 µM was -12.2%.

In the case of `COCCN(C)C(C(=O)O)c1cc(Cl)ccc1OC` (configuration not stated), the cytotoxicity at 10 µM is -6.92%.

As for `Cc1cccc(CN2CCc3ncnc(C4CC4)c3CC2)n1`, the cytotoxicity at 10 µM was -158%.

For the compound `COc1ccc(CN(C)[C@@H]2CN(C(=O)c3cncs3)C[C@H]2O)cc1`, the cytotoxicity at 10 µM is -12.4%.

Take `CC(C)CC(=O)N1CC(=O)c2sc(NCCc3ccccc3)nc2C1`: the cytotoxicity at 10 µM is -0.501%.

As to `O=C(c1ccco1)N1C2CCC(O)(CC2)C1CO` (configuration not stated), the cytotoxicity at 10 µM was 6.88%.

`Cc1ccc(NC(=O)N2CCN(C(=O)CC3CCCC3)CC2)s1`: the cytotoxicity at 10 µM came to 4.36%.

Regarding `CN1CC(=O)N(c2cccc(F)c2)CC12CCNC2` (configuration not stated), the cytotoxicity at 10 µM stood at 6.23%.

Turning to `CCC1CN(CCNC(C)=O)CCN1CCOC` (configuration not stated), the cytotoxicity at 10 µM was -3.09%.

`COCC1CN(Cc2ccsc2)Cc2nn(C)cc21` (configuration not stated): the cytotoxicity at 10 µM worked out at 5.15%.

For the compound `Cc1nc(CNCC2CCCN(C(=O)OC(C)(C)C)C2)cs1` (configuration not stated), the cytotoxicity at 10 µM was -18.2%.

With `CC(C)N(C)[C@@H]1CCN(c2ncccn2)[C@H]1Cc1ccncc1`, the cytotoxicity at 10 µM was -3.42%.

On to `CN(Cc1ccsc1)c1nc(-c2ccccn2)nc2c1CCNCC2`, for which the cytotoxicity at 10 µM is -6.18%.

Regarding `O=C(NCCNc1ncccn1)C1CC(=O)N(Cc2ccco2)C1` (configuration not stated), the cytotoxicity at 10 µM was -8.78%.

`Fc1ccccc1-c1noc2c1CN(CCN1CCOCC1)CC2`: the cytotoxicity at 10 µM worked out at 0.0119%.

Turning to `COC(=O)c1ccc(N2CCN(C(=O)CCCc3cn[nH]c3)CC2)cc1`, the cytotoxicity at 10 µM was -4.32%.

With `CC(=O)N1CCC(CCc2ccnc(NC(=O)c3ccccn3)c2)CC1`, the cytotoxicity at 10 µM is 0.15%.

On to `CC(Cc1cccs1)NC(=O)CCn1cccn1` (configuration not stated), for which the cytotoxicity at 10 µM is -14.7%.

Regarding `Cc1nnc(NC(=O)NCc2ccnc(N(C)C)c2)s1`, the cytotoxicity at 10 µM was -10.2%.

In the case of `Cc1noc(Cl)c1CCC(=O)N1CCN(c2cnccn2)CC1`, the cytotoxicity at 10 µM is -3.5%.

Take `O=C(CCNS(=O)(=O)c1cccnc1)N1CCOC(c2ccccc2)C1` (configuration not stated): the cytotoxicity at 10 µM was 5.11%.

As for `COc1ccccc1CN(Cc1cccnc1)Cc1nccs1`, the cytotoxicity at 10 µM is -1.53%.

Consider `CN1CCC(c2nnc3ccc(C(=O)N4CCCCC4)cn23)C1` (configuration not stated), for which the cytotoxicity at 10 µM was -167%.

For the compound `CN(Cc1ccc(Br)s1)Cn1nc(-c2ccc(F)cc2)oc1=O`, the cytotoxicity at 10 µM stood at 1.64%.

As for `CCC1=N[C@@]2(CC[C@@H]3CN(S(=O)(=O)CC)C[C@@H]32)C(=O)N1CCOC`, the cytotoxicity at 10 µM was -0.211%.

As to `CCN1C(=O)CCC12CCC(NC(=O)c1cnccn1)CC2` (configuration not stated), the cytotoxicity at 10 µM is -2.42%.

On to `O=C(CC(F)(F)F)NCC(O)c1ccc2ccccc2c1` (configuration not stated), for which the cytotoxicity at 10 µM is -4.06%.

Take `CC(C)c1nccc(CN2CCC(O)(CN3CCCCC3)C2)n1` (configuration not stated): the cytotoxicity at 10 µM is -1.95%.

Take `Cc1ccc(-n2nc(C)c3c(C)cc(OCC(=O)NC(C)C)nc32)cc1`: the cytotoxicity at 10 µM was -3.61%.

With `Cc1cc(NC(=O)C(C)Nc2cccc(COCc3ccco3)c2)no1` (configuration not stated), the cytotoxicity at 10 µM was -1.42%.

Take `c1cnc(NCc2noc3c2CN(C2CCOC2)CC3)nc1` (configuration not stated): the cytotoxicity at 10 µM is -3.71%.

As to `O=C(CSc1ccc2c(c1)OCCO2)NS(=O)(=O)c1cccnc1`, the cytotoxicity at 10 µM is -5.72%.

Turning to `O=C(Cc1ccccn1)N1CCN(C(=O)c2cccc3[nH]ncc23)CC1`, the cytotoxicity at 10 µM is -2.48%.

Regarding `CNC(=O)c1cc2c(s1)CCN(C(=O)CCC1CCCN(C)C1)C2` (configuration not stated), the cytotoxicity at 10 µM is -29.3%.

As for `CC(C)(O)CCc1ccc(C(=O)N2CCN(CC3CCCC3)CC2)cc1`, the cytotoxicity at 10 µM was 12.4%.

Regarding `O=C(CSC1CCc2ccccc2NC1=O)NCCc1ccco1` (configuration not stated), the cytotoxicity at 10 µM is -13%.

For `CSCCC(=O)NS(=O)(=O)c1ccc2c(c1)OCCO2`, the cytotoxicity at 10 µM is -14.7%.

`O=C(c1cccnc1N1CCN(Cc2ccoc2)CC1)N1CCCCC1`: the cytotoxicity at 10 µM was -3.68%.

Regarding `O=c1cc2c(nn1CN1CCOCC1)CCC2`, the cytotoxicity at 10 µM amounted to 1.31%.

In the case of `c1ccc(CN2CCc3nnc(COc4ccccn4)n3CC2)nc1`, the cytotoxicity at 10 µM was -2.1%.

On to `CCCn1ccnc1CN1CCC(Oc2cccc(F)c2)(C(=O)O)CC1`, for which the cytotoxicity at 10 µM was 1%.

As for `CCC(=O)N1CCCC(Cn2cc(-c3ccc(F)cc3)nn2)C1` (configuration not stated), the cytotoxicity at 10 µM was found to be 2.89%.

As for `N#Cc1c(Cl)nsc1NCc1cccnc1OC1CCCC1`, the cytotoxicity at 10 µM is 27.1%.

Turning to `CCN(Cc1cc(Cl)ccc1OC)Cc1cc(C)nn1C`, the cytotoxicity at 10 µM was determined as 6.62%.

`CN(Cc1nc2ccccc2c(=O)[nH]1)C[C@@H]1CCCN2CCCC[C@H]12`: the cytotoxicity at 10 µM was -6.01%.

Take `CO[C@@]1(C)C[C@@H](O)C12CCN(C(=O)C1(c3ccccc3F)CC1)CC2`: the cytotoxicity at 10 µM is 3.47%.

As to `Cc1noc(C)c1CC(=O)Nc1ccn(CC(N)=O)n1`, the cytotoxicity at 10 µM was 9.86%.

As for `CCS(=O)(=O)N1C[C@H]2CN(CC3CC3)C(=O)[C@H]2C1`, the cytotoxicity at 10 µM came to 0.797%.

Consider `CN(C)C(=O)C1SCCc2ccccc21` (configuration not stated), for which the cytotoxicity at 10 µM came out at 1.81%.

`Cc1cc(NCc2ccc(C#N)cc2)n2nc(C)cc2n1`: the cytotoxicity at 10 µM was -10.9%.

For `COc1cccc(CN2CCC(c3nnc(-c4cnc(C)cn4)o3)C2)c1` (configuration not stated), the cytotoxicity at 10 µM was -10.4%.

For `Cc1n[nH]c(C2CN(C(=O)CCc3ccsc3)CCO2)n1` (configuration not stated), the cytotoxicity at 10 µM is -5.15%.

Consider `Cc1ccc(C(C(=O)O)N2CCCN(Cc3ccccn3)CC2)c(F)c1` (configuration not stated), for which the cytotoxicity at 10 µM was -1.62%.

Regarding `Cc1cccc(CN2C(=O)CCC23CCN(c2ccccn2)CC3)n1`, the cytotoxicity at 10 µM turned out to be 3.2%.

As for `CC(C)SCCn1ccc2[nH]c(=O)c(C#N)cc2c1=O`, the cytotoxicity at 10 µM is 3.18%.

As to `Cc1ncc2c(c1CNC(=O)C1(c3ccc(F)cc3)CC1)CCNC2`, the cytotoxicity at 10 µM was -46.6%.

With `CN(C)c1nccc(-c2cnc(N(C)C)[nH]c2=O)n1`, the cytotoxicity at 10 µM is -1.17%.

For the compound `CCc1nnsc1C(=O)N1CCN(CC(O)C(C)(C)C)CC1` (configuration not stated), the cytotoxicity at 10 µM is 0.542%.

For the compound `CN(C)C(=O)NCc1cc(=O)n2c(n1)CN(Cc1ccoc1)CCC2`, the cytotoxicity at 10 µM was -99.3%.

`CCc1cc(NC2CCS(=O)(=O)CC2)nc(N2CCCCC2)n1`: the cytotoxicity at 10 µM is -15.8%.

Consider `CC(Cn1ccnc1)NC(=O)C1(c2ccc3c(c2)OCCO3)CCCC1` (configuration not stated), for which the cytotoxicity at 10 µM was -2.5%.

`CNC(=O)[C@H]1C[C@@H]2CCN(CCc3ccccc3)C[C@@H]2O1`: the cytotoxicity at 10 µM is -81.7%.

Consider `Cc1nn(C)c(C)c1CN(C)C(=O)c1cc(C(F)(F)F)n(C)n1`, for which the cytotoxicity at 10 µM was -0.65%.

As for `Cc1nc(CN2CCCC(Cn3cc(CCO)nn3)C2)c2ccccn12` (configuration not stated), the cytotoxicity at 10 µM turned out to be 3.28%.

Consider `O=C1NCC2(CCCN(Cc3ccc(F)cc3)C2)Oc2ccccc21` (configuration not stated), for which the cytotoxicity at 10 µM is -12.8%.

On to `CN(CC(=O)NC(Cc1ccsc1)c1cccnc1)Cc1cccnc1` (configuration not stated), for which the cytotoxicity at 10 µM was -4.04%.

`Cc1ccc(C(=O)N2CCC(c3nccn3Cc3ccncc3)CC2)s1`: the cytotoxicity at 10 µM was 1.2%.

For `CC(NC(=O)Nc1ccc(-c2csnn2)cc1)C(=O)NC(C)(C)C` (configuration not stated), the cytotoxicity at 10 µM stood at 9.11%.

Take `C[C@@H]1CN(C(=O)c2ccc(Br)cc2F)CC(C(N)=O)O1` (some centres not stated): the cytotoxicity at 10 µM was -2.74%.

Regarding `Cc1nc(C)c(C(C)NC(=O)NCCNc2cccc(F)c2C#N)s1` (configuration not stated), the cytotoxicity at 10 µM was -1.37%.

`COC(=O)c1cccc2nc([C@H]3CCN(Cc4ccccc4C)C3)oc12`: the cytotoxicity at 10 µM was determined as 8.36%.

With `CCn1c(CC2CCN(C(=O)c3cc(C(C)C)nn3C)CC2)n[nH]c1=O`, the cytotoxicity at 10 µM was -58.5%.

Turning to `OCC1(Cc2cccc(Cl)c2)CCCN(c2ncccn2)C1` (configuration not stated), the cytotoxicity at 10 µM was found to be 0.668%.

As for `Cc1cnn(CCNCCCOc2ccccc2)c1`, the cytotoxicity at 10 µM is -11.8%.

Take `CCc1cnc(CNc2ccc(C(=O)N3CCCC(C)C3)cc2C)o1` (configuration not stated): the cytotoxicity at 10 µM is -3.58%.

Consider `CCCOC(C)C(=O)N1CCC(O)(c2ccc3nc(C)ccc3c2)CC1` (configuration not stated), for which the cytotoxicity at 10 µM worked out at 1.12%.
